Measurements from ChEMBL document CHEMBL1156261, “Evaluation of substituted N,N'-diarylsulfonamides as activators of the tumor cell specific M2 isoform of pyruvate kinase” (J Med Chem, 2010).
Active and inactive are the calls of the source. No rule for the calls is given here.

Legend:
[1] = target: Pyruvate kinase PKLR (Homo sapiens) (UniProt P30613); assay: Activation of PKR assessed as pyruvate formation by fluorescent pyruvate kinase-lactate dehydrogenase coupled assay relative to control; parameters: concentration or dose not given beside the values
Sequence of Pyruvate kinase PKLR (Homo sapiens) (P30613 whole entry, looked up): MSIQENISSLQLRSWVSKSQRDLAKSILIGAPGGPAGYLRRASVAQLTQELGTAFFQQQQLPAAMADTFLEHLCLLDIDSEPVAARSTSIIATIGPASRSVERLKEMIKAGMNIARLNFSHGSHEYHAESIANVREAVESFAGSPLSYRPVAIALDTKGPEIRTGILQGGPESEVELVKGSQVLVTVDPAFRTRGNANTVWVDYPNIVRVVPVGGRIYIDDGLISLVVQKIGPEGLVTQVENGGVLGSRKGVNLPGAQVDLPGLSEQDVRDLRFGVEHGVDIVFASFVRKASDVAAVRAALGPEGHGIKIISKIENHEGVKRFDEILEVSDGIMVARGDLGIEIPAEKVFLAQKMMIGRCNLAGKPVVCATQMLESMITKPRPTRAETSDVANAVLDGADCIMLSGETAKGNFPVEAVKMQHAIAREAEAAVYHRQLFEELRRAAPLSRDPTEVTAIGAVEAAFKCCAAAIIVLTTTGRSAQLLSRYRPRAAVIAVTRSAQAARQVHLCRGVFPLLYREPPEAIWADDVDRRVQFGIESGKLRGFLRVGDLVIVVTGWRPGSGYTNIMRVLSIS

[2] = target: Pyruvate kinase PKLR (Homo sapiens) (UniProt P30613); assay: Activation of PKL assessed as pyruvate formation by fluorescent pyruvate kinase-lactate dehydrogenase coupled assay relative to control; parameters: concentration or dose not given beside the values
[3] = target: Pyruvate kinase PKLR (Homo sapiens) (UniProt P30613); assay: Activation of PKR assessed as ATP product formation by luminescent pyruvate kinase-luciferase coupled assay relative to control; parameters: concentration or dose not given beside the values
How it was run: (§1)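 Luciferase-coupled ATP production assay run as for PKM2: imidazole pH 7.2 buffer with KCl, MgCl2, Tween 20 and BSA, 0.1 mM ADP, 0.5 mM PEP, 1 h at r.t., Kinase-Glo luminescence. Enzyme final concentrations were PKM1 1 nM, PKL 0.1 nM, PKR 0.1 nM. % activation normalized to DMSO (neutral) and no-enzyme controls.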

Pyruvate kinase PKM [4] = target: T1, Pyruvate kinase PKM (Homo sapiens, UniProt P14618); assay: Activation of PKM2 assessed as ATP product formation at 57 uM by luminescent pyruvate kinase-luciferase coupled assay relative to fructose-1,6-bis-phosphate
T1 sequence (P14618 2-531 limits assumed): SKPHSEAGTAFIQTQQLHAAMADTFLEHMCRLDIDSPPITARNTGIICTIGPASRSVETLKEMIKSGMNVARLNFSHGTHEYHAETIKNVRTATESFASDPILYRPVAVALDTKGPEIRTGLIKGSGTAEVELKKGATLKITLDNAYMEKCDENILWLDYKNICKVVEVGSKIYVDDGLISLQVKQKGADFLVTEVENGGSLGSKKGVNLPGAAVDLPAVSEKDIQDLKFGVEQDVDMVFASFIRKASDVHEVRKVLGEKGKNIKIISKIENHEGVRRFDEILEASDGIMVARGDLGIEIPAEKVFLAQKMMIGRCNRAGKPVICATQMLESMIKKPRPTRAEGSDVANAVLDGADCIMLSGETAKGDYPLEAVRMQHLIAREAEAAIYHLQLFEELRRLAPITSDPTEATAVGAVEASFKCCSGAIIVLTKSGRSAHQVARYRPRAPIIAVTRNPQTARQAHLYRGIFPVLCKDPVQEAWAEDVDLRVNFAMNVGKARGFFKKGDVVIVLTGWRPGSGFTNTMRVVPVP
How it was run: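 Recombinant human PKM2 (0.1 nM final) in 50 mM imidazole pH 7.2, 50 mM KCl, 7 mM MgCl2, 0.01% Tween 20, 0.05% BSA; 0.1 mM ADP, 0.5 mM PEP; 1 h at r.t., then Kinase-Glo luciferase read of ATP formed. Activation % = (c−n)/(n−i)×100 against DMSO and no-enzyme controls; 100% ≈ 2-fold over basal signal. Max response taken at 57 μM; three separate experiments.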

Pyruvate kinase PKM [5] = target: T1, Pyruvate kinase PKM; assay: Activation of PKM1 assessed as pyruvate formation by fluorescent pyruvate kinase-lactate dehydrogenase coupled assay
Pyruvate kinase PKM [6] = target: T1, Pyruvate kinase PKM; assay: Activation of PKM1 assessed as ATP product formation by luminescent pyruvate kinase-luciferase coupled assay; how it was run: as §1
[7] = target: Pyruvate kinase PKLR (Homo sapiens) (UniProt P30613); assay: Activation of PKL assessed as ATP product formation by luminescent pyruvate kinase-luciferase coupled assay relative to control; parameters: concentration or dose not given beside the values; how it was run: as §1

| Compound | Activity [1] [%] | Activity [2] [%] | Activity [3] [%] | Activity (Pyruvate kinase PKM [4]) [%] | Activity (Pyruvate kinase PKM [5]) | Activity (Pyruvate kinase PKM [6]) | Activity [7] [%] |
| --- | --- | --- | --- | --- | --- | --- | --- |
| O=S(=O)(c1cccc(C(F)(F)F)c1)N1CCN(S(=O)(=O)c2ccc3c(c2)OCCO3)CC1 | < 30 | < 30 | < 30 | 39.3 | inactive | inactive | < 30 |
| O=S(=O)(c1ccc2c(c1)OCCO2)N1CCN(S(=O)(=O)c2ccc3c(c2)OCCO3)CC1 | < 30 | < 30 | < 30 | 89.7 | inactive | inactive | < 30 |
| O=S(=O)(c1ccc2ccccc2c1)N1CCN(S(=O)(=O)c2c(F)cccc2F)CC1 | < 30 | < 30 | < 30 | 138 | inactive | inactive | < 30 |
| O=S(=O)(c1c(F)cccc1F)N1CCN(S(=O)(=O)c2c(F)cccc2F)CC1 | < 30 | < 30 | < 30 | 74.3 | inactive | inactive | < 30 |
| N#Cc1ccc(S(=O)(=O)N2CCN(S(=O)(=O)c3ccc4c(c3)OCCO4)CC2)cc1 | < 30 | < 30 | < 30 | 44.1 | inactive | inactive | < 30 |
| O=S(=O)(c1ccc2c(c1)OCCO2)C1CCN(S(=O)(=O)c2c(F)cccc2F)CC1 | < 30 | < 30 | < 30 | 110 | inactive | inactive | < 30 |
| O=S(=O)(NCCCCNS(=O)(=O)c1c(F)cccc1F)c1ccc2c(c1)OCCO2 | < 30 | < 30 | < 30 | 113 | inactive | inactive | < 30 |
| O=C1CN(S(=O)(=O)c2c(F)cccc2F)CCN1S(=O)(=O)c1ccc2c(c1)OCCO2 | < 30 | < 30 | < 30 | 105 | inactive | inactive | < 30 |
| C[C@H]1CN(S(=O)(=O)c2c(F)cccc2F)CCN1S(=O)(=O)c1ccc2c(c1)OCCO2 | < 30 | < 30 | < 30 | 109 | inactive | inactive | < 30 |
| O=S(=O)(c1ccc2c(c1)OCCO2)N1CCN(S(=O)(=O)c2ccccc2F)CC1 | < 30 | < 30 | < 30 | 114 | inactive | inactive | < 30 |
| O=S(=O)(NCCCCCCNS(=O)(=O)c1c(F)cccc1F)c1ccc2c(c1)OCCO2 | < 30 | < 30 | < 30 | 110 | inactive | inactive | < 30 |
| O=S(=O)(c1c(F)cccc1F)C1CCN(S(=O)(=O)c2ccc3c(c2)OCCO3)CC1 | < 30 | < 30 | < 30 | 104 | inactive | inactive | < 30 |
| O=S(=O)(N[C@H]1CC[C@H](NS(=O)(=O)c2c(F)cccc2F)CC1)c1ccc2c(c1)OCCO2 | < 30 | < 30 | < 30 | 90.8 | inactive | inactive | < 30 |
| C[C@@H]1CN(S(=O)(=O)c2c(F)cccc2F)CCN1S(=O)(=O)c1ccc2c(c1)OCCO2 | < 30 | < 30 | < 30 | 98.8 | inactive | inactive | < 30 |
| COc1cccc(S(=O)(=O)N2CCN(S(=O)(=O)c3ccc4c(c3)OCCO4)CC2)c1 | < 30 | < 30 | < 30 | 90 | inactive | inactive | < 30 |
| COc1cc(F)c(S(=O)(=O)N2CCN(S(=O)(=O)c3ccc4c(c3)OCCO4)CC2)c(F)c1 | < 30 | < 30 | < 30 | 91.8 | inactive | inactive | < 30 |

| Compound | Activity [1] [%] | Activity [2] [%] | Activity [3] [%] | Activity (Pyruvate kinase PKM [4]) [%] | Activity (Pyruvate kinase PKM [5]) | Activity (Pyruvate kinase PKM [6]) | Activity [7] [%] |
| --- | --- | --- | --- | --- | --- | --- | --- |
| O=S(=O)(c1ccc2c(c1)OCCO2)N1CCN(S(=O)(=O)c2ccc(F)cc2F)CC1 | < 30 | < 30 | < 30 | 113 | inactive | inactive | < 30 |
| Cn1ccc2cc(S(=O)(=O)N3CCN(S(=O)(=O)c4c(F)cccc4F)CC3)ccc21 | < 30 | < 30 | < 30 | 91.1 | inactive | inactive | < 30 |
| O=S(=O)(c1ccc2c(c1)OCO2)N1CCN(S(=O)(=O)c2c(F)cccc2F)CC1 | < 30 | < 30 | < 30 | 61 | inactive | inactive | < 30 |
| O=S(=O)(c1cccc(F)c1)N1CCN(S(=O)(=O)c2ccc3c(c2)OCCO3)CC1 | < 30 | < 30 | < 30 | 107 | inactive | inactive | < 30 |
| O=S(=O)(c1ccc2c(c1)OCCO2)N1CCN(S(=O)(=O)c2cc(F)c(F)cc2F)CC1 | < 30 | < 30 | < 30 | 105 | inactive | inactive | < 30 |
| O=S(=O)(c1ccc(F)cc1)N1CCN(S(=O)(=O)c2ccc3c(c2)OCCO3)CC1 | < 30 | < 30 | < 30 | – | inactive | inactive | < 30 |
| O=S(=O)(c1ccc2c(c1)OCCO2)N1CCN(S(=O)(=O)c2ccccn2)CC1 | < 30 | < 30 | < 30 | 103 | inactive | inactive | < 30 |
| O=S(=O)(c1ccc(Cl)cc1)N1CCN(S(=O)(=O)c2ccc3c(c2)OCCO3)CC1 | < 30 | < 30 | < 30 | – | inactive | inactive | < 30 |
| O=C1CN(S(=O)(=O)c2ccc3c(c2)OCCO3)CCN1S(=O)(=O)c1c(F)cccc1F | < 30 | < 30 | < 30 | 96.9 | inactive | inactive | < 30 |
| O=S(=O)(c1ccccc1)N1CCN(S(=O)(=O)c2ccc3c(c2)OCCO3)CC1 | < 30 | < 30 | < 30 | 108 | inactive | inactive | < 30 |
| O=S(=O)(NCCCNS(=O)(=O)c1c(F)cccc1F)c1ccc2c(c1)OCCO2 | < 30 | < 30 | < 30 | 106 | inactive | inactive | < 30 |
| COc1ccc(S(=O)(=O)N2CCN(S(=O)(=O)c3ccc(OC)cc3)CC2)cc1 | < 30 | < 30 | < 30 | 87.6 | inactive | inactive | < 30 |
| CC1(C)CCc2cc(S(=O)(=O)N3CCN(S(=O)(=O)c4c(F)cccc4F)CC3)ccc2O1 | < 30 | < 30 | < 30 | 119 | inactive | inactive | < 30 |
| COc1ccc(S(=O)(=O)N2CCN(S(=O)(=O)c3c(F)cccc3F)CC2)cc1 | < 30 | < 30 | < 30 | 102 | inactive | inactive | < 30 |
| O=S(=O)(c1ccc2c(c1)OCCCO2)N1CCN(S(=O)(=O)c2c(F)cccc2F)CC1 | < 30 | < 30 | < 30 | 100 | inactive | inactive | < 30 |
| O=S(=O)(c1ccc2c(c1)OCCO2)N1CCN(S(=O)(=O)c2c(F)ccc(O)c2F)CC1 | < 30 | < 30 | < 30 | 95.3 | inactive | inactive | < 30 |
